ChEMBL document CHEMBL4145481, “Synthesis and biological evaluation of novel bavachinin analogs as anticancer agents” (Eur J Med Chem, 2018)
Calls of active or inactive are those of the source. The calls are words filed in the database; no cut-off is given here.

Key:
[1] = tested on: A549; assay: Cytotoxicity against human A549 cells assessed as growth inhibition at 50 uM after 48 hrs by SRB assay relative to control; type: functional; conditions: A549, 48 h, read-out: GI
Method in brief: (§1)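 SRB growth-inhibition run in RPMI-1640/10% FBS at 37°C, 5% CO₂. Cell lines were seeded (PC-3 7000, MCF-7 8000, A549 7500, HCT-116 7000/well) and attached 24 h. The treatment series included 50 μM, with 48 h exposure. Cells were cold-TCA fixed and stained with 0.4% SRB. Dye was solubilized in 10 mM Tris pH 10.4 and read at 540 nm against untreated control.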

[2] = tested on: PC-3; assay: Cytotoxicity against human PC3 cells assessed as growth inhibition at 50 uM after 48 hrs by SRB assay relative to control; type: functional; conditions: PC-3, 48 h, read-out: GI; method in brief: as §1
[3] = tested on: HCT-116; assay: Cytotoxicity against human HCT116 cells assessed as growth inhibition at 50 uM after 48 hrs by SRB assay relative to control; type: functional; conditions: HCT-116, 48 h, read-out: GI; method in brief: as §1
[4] = tested on: MCF7; assay: Cytotoxicity against human MCF7 cells assessed as growth inhibition at 50 uM after 48 hrs by SRB assay relative to control; type: functional; conditions: MCF7, 48 h, read-out: GI; method in brief: as §1
[5] = tested on: A549; assay: Cytotoxicity against human A549 cells assessed as growth inhibition after 48 hrs by SRB assay; type: functional, cell-based; conditions: A549, 48 h
Method in brief: (§2)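 Cells were grown in RPMI-1640 with 10% FBS and penicillin/streptomycin at 37°C, 5% CO₂. Seeding was PC-3 7000, MCF-7 8000, A549 7500 and HCT-116 7000 cells/well, with 24 h attachment. Cells were exposed to 1, 5, 10, 30 and 50 μM for 48 h, with a 5-fluorouracil reference. Cells were TCA-fixed (1 h, 4°C) and stained with 0.4% SRB. Bound dye was dissolved in 10 mM Tris pH 10.4 and read at 540 nm. IC50 came from the concentration-response.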

[6] = tested on: PC-3; assay: Cytotoxicity against human PC3 cells assessed as growth inhibition after 48 hrs by SRB assay; type: functional, cell-based; conditions: PC-3, 48 h; method in brief: as §2
[7] = tested on: HCT-116; assay: Cytotoxicity against human HCT116 cells assessed as growth inhibition after 48 hrs by SRB assay; type: functional, cell-based; conditions: HCT-116, 48 h; method in brief: as §2
[8] = tested on: MCF7; assay: Cytotoxicity against human MCF7 cells assessed as growth inhibition after 48 hrs by SRB assay; type: functional, cell-based; conditions: MCF7, 48 h; method in brief: as §2
[9] = tested on: HCT-116; assay: Anticlonogenic activity against human HCT116 cells incubated for 24 hrs measured up to 14 days by crystal violet staining-based assay; type: functional, cell-based
Method in brief: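 HCT-116 cells (8x10^4/mL/well) were treated 24 h at 3.6, 7.2 and 14.4 μM. They were then trypsinized and re-seeded at 1000 cells/well, and grown about 14 days to colonies of >50 cells. Colonies were fixed in 4% formaldehyde and stained with 0.5% crystal violet. Colony number was expressed relative to untreated control, with 5-fluorouracil as reference; means ± SD, n = 3.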

[10] = tested on: HCT-116; assay: Antimigratory activity against human HCT116 cells assessed as inhibition of wound closure up to 24 hrs by wound scratch assay; type: functional, cell-based
Method in brief: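 HCT-116 cells were plated at 8×10^5/well and grown to 70–80% confluence, then serum-starved 24 h. The monolayer was scratched with a pipette tip and treated at 3.6, 7.2 and 14.4 μM for 24 h. Wounds were imaged at 0 and 24 h (20x). Percent wound closure was computed from wound areas relative to control; means ± SD, n = 3.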

[11] = tested on: HCT-116; assay: Induction of morphological changes in human HCT116 cells assessed as cell shrinkage after 24 hrs by phase contrast microscopic analysis; type: functional, cell-based
Method in brief: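 HCT-116 cells were exposed 24 h to 3.6, 7.2 and 14.4 μM, alongside an untreated control. Morphology was photographed by phase contrast microscopy at 20x.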

[12] = tested on: HCT-116; assay: Induction of mitochondrial membrane potential loss in human HCT116 cells after 24 hrs by rhodamine123 staining based fluorescence microscopic analysis; type: functional, cell-based
Method in brief: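 Cells were seeded at 1×10^6/1.5 mL/well and treated 24 h at 3.6, 7.2 and 14.4 μM, with 5-FU at 5 μM as reference. Rhodamine-123 (10 nM) was added for the final 1 h. After a PBS wash, fluorescence was imaged by microscopy.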

[13] = tested on: HCT-116; assay: Induction of apoptosis in human HCT116 cells assessed as PARP cleavage at 3.6 uM after 24 hrs by Western blot analysis; type: functional, cell-based
Method in brief: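 HCT-116 cells were treated 24 h at 3.6, 7.2 and 14.4 μM. RIPA whole-cell lysates with protease/phosphatase inhibitors were BCA-quantified. Equal protein was run on 10% SDS-PAGE and transferred to PVDF, then blocked with 5% BSA/TBST for 1 h. Blots were probed with anti-PARP (1:1000) and β-actin (1:500, loading control) plus HRP secondaries. The read-out was the 89 kDa cleaved fragment.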

[14] = tested on: HepG2; assay: Cytotoxicity against human HepG2 cells; type: functional, cell-based

COc1ccc([C@@H]2C/C(=N/OCc3cn(-c4ccc(C(N)=O)cc4)nn3)c3cc(CC=C(C)C)c(OC)cc3O2)cc1
inhibition of growth at 50 µM [1]: 100% | inhibition of growth at 50 µM [2]: 100% | inhibition of growth at 50 µM [3]: 100% | inhibition of growth at 50 µM [4]: 100% | IC50 [5]: 7.72 µM | IC50 [6]: 16.1 µM | IC50 [7]: 7.13 µM | IC50 [8]: 11.7 µM | Activity [9]: Dose-dependent effect | inhibition [10]: Dose-dependent effect | Activity [11]: Dose-dependent effect | Activity [12]: Dose-dependent effect | Activity [13]: Active

COc1cc2c(cc1CC=C(C)C)C(=O)C[C@@H](c1ccc(OC3O[C@H](CO)[C@@H](O)[C@H](O)[C@H]3O)cc1)O2 (some centres undefined)
IC50 [14]: 48.5 µM
